{
  "source": "paper PMC8092417",
  "about": "(Anti-cancer drugs, 2020)",
  "key": {"[1]": {"system": "TU-BcX-4IC cells", "test": "qRT-PCR of epithelial and mesenchymal genes", "format": "cell-based, human", "settings": "1 μM, 72 hours", "summary_of_the_method": "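Cells were treated 72 h with test compound (1 μM) or DMSO. Total RNA was column-isolated and checked for quantity and quality by absorbance (260, 280 nm). Then 2 μg total RNA was reverse-transcribed and gene expression measured by qRT-PCR.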"}, "[2]": {"system": "BT549 cells", "test": "Transwell migration assay", "format": "cell-based, human", "settings": "BT549, pretreated 1 μM 72 hours, 24 hours migration", "summary_of_the_method": "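Cells were pretreated 72 h with test compound (1 μM) or DMSO, and viable cells were then seeded into transwell chambers for 24 h. Non-migrated cells were removed. Migrated cells were fixed, crystal violet-stained, imaged by brightfield and counted. Counts were normalized to DMSO per cell line; triplicate experiments.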"}, "[3]": {"system": "TU-BcX-49S cells", "test": "qRT-PCR of epithelial and mesenchymal genes", "format": "cell-based, human"}, "[4]": {"molecular_target": "PDGFRB (Homo sapiens, UniProt P09619)", "sequence (P09619 33-1106)": "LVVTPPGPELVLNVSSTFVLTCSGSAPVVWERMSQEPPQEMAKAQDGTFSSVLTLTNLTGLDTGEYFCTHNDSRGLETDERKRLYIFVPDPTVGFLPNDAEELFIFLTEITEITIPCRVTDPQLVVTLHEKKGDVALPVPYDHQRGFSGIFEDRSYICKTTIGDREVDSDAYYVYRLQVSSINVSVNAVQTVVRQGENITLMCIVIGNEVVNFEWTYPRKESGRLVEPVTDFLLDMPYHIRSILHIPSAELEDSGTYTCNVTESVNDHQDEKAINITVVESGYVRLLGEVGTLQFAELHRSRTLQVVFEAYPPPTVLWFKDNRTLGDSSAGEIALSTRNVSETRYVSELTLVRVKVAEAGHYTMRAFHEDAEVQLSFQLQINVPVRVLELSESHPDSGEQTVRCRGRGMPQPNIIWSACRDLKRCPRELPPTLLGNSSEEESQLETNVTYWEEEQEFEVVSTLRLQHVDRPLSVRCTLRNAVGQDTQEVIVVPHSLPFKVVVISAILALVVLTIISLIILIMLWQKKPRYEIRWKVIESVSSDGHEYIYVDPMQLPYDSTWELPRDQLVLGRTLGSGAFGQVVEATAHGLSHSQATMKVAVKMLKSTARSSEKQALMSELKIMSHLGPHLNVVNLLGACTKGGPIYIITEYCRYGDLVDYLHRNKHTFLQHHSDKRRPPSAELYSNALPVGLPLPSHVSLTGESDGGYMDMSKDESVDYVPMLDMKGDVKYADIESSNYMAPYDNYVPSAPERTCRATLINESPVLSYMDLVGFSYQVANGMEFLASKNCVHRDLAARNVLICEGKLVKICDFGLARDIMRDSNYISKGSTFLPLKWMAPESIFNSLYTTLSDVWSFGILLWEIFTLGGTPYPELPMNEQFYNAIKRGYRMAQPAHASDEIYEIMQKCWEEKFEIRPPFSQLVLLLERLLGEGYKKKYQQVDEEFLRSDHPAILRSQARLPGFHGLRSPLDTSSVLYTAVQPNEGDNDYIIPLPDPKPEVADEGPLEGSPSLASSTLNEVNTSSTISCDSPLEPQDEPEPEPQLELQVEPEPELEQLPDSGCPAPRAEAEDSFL", "test": "Kinase inhibition assay", "format": "biochemical", "settings": "1 μM"}, "[5]": {"system": "MDA-MB-231 cells", "test": "Crystal violet staining, cells remaining / viability dose-response", "format": "cell-based, human", "summary_of_the_method": "(§1)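 Cells were plated at 5,000/well in 5% charcoal-stripped DMEM for 48 h, then exposed to test compound or DMSO vehicle for 72 h at 37 °C, 5% CO2. They were fixed with glutaraldehyde for 20 min and stained for 20 min with 0.1% crystal violet in 90% methanol. After overnight drying, cells were lysed in 33% acetic acid and read at 620 nm. Signal was normalized to DMSO and plotted as dose-response.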"}, "[6]": {"molecular_target": "LOK (Homo sapiens, UniProt O94804)", "sequence (O94804 whole entry)": "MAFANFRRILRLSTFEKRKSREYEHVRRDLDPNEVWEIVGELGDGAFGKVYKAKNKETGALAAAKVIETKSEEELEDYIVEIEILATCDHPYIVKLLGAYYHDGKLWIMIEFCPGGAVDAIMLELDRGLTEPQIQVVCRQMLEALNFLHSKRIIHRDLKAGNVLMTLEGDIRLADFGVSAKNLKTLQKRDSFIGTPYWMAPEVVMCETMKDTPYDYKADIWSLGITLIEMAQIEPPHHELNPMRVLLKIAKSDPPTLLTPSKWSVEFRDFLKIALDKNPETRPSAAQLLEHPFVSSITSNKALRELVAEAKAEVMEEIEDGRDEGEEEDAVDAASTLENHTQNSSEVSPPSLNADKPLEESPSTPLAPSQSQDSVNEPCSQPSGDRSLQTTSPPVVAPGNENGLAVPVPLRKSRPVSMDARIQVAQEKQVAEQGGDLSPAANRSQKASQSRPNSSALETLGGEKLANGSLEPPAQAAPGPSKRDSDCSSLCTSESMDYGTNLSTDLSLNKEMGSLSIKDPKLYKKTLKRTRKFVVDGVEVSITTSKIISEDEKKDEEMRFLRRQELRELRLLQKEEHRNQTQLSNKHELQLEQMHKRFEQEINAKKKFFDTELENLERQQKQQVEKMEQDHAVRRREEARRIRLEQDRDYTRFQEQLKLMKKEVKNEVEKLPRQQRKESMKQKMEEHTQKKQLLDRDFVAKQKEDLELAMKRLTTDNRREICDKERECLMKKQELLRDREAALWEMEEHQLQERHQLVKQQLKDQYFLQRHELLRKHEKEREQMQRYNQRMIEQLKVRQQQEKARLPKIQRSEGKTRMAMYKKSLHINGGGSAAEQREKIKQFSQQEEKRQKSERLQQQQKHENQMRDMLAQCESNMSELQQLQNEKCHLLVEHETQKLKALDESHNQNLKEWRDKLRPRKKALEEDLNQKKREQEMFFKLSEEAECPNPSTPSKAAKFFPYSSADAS", "test": "Kinase inhibition assay", "format": "biochemical", "settings": "1 μM"}, "[7]": {"molecular_target": "T1, NEK2 (Homo sapiens, UniProt P51955)", "T1 sequence (P51955 1-445)": "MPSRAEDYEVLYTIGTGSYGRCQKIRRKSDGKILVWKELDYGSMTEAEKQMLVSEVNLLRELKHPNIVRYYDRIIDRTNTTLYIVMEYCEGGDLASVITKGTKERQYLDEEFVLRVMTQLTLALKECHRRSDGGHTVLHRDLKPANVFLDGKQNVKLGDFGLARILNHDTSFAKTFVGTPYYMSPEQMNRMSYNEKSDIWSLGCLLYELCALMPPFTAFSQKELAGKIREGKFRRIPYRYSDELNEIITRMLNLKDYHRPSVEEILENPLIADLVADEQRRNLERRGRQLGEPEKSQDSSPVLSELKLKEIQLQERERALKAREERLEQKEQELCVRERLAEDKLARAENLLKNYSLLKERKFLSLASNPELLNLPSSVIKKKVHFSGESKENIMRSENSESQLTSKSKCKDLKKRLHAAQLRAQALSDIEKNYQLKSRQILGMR", "test": "Kinase inhibition assay", "format": "biochemical", "settings": "1 μM"}, "[8]": {"system": "TU-BcX-2K1 tumors", "test": "qRT-PCR of ex vivo treated PDX tumor pieces", "format": "cell-based, human", "settings": "TU-BcX-2K1 tumor pieces, 1 μM, 72 hours"}, "[9]": {"system": "MDA-MB-231 cells", "test": "qRT-PCR of epithelial and mesenchymal genes", "format": "cell-based, human", "settings": "MDA-MB-231, 1 μM, 72 hours", "summary_of_the_method": "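MDA-MB-231 cells in 5% charcoal-stripped DMEM were pre-exposed for 72 h to test compound (1 μM) or DMSO. RNA was then isolated and gene expression measured by quantitative real-time PCR.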"}, "[10]": {"system": "TU-BcX-49S tumors", "test": "qRT-PCR of ex vivo treated PDX tumor pieces", "format": "cell-based, human", "settings": "TU-BcX-49S tumor pieces, 1 μM, 72 hours"}, "[11]": {"molecular_target": "BRSK2 (Homo sapiens, UniProt Q8IWQ3)", "sequence (Q8IWQ3 whole entry)": "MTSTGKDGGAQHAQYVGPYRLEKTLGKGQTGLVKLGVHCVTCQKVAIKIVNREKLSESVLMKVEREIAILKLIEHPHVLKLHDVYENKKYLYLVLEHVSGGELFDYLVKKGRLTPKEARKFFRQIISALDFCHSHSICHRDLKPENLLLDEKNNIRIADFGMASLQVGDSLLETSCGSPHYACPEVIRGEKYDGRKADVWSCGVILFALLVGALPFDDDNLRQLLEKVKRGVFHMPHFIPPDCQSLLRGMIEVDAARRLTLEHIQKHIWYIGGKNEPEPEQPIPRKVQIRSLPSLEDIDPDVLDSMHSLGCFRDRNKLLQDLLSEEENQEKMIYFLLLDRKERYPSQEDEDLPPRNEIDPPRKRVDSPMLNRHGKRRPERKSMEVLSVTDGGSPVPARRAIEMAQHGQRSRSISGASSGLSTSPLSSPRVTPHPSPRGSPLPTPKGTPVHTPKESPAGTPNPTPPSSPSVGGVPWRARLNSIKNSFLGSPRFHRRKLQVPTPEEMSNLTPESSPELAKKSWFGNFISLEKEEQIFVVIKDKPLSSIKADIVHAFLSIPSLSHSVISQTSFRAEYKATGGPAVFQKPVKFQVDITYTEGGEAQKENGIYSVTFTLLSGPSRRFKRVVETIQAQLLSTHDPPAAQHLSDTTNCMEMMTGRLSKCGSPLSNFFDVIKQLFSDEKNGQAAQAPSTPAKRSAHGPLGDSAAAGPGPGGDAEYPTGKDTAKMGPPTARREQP", "test": "Kinase inhibition assay", "format": "biochemical", "settings": "1 μM"}, "[12]": {"system": "MDA-MB-231 cells", "test": "Ki-67 immunofluorescence staining for proliferation", "format": "cell-based, human", "settings": "MDA-MB-231, 1 μM, 72 hours"}, "[13]": {"system": "BT-549 cells", "test": "Crystal violet staining, cells remaining / viability dose-response", "format": "cell-based, human", "summary_of_the_method": "as §1"}, "[14]": {"molecular_target": "RET (Homo sapiens, UniProt P07949)", "sequence (P07949 29-1114)": "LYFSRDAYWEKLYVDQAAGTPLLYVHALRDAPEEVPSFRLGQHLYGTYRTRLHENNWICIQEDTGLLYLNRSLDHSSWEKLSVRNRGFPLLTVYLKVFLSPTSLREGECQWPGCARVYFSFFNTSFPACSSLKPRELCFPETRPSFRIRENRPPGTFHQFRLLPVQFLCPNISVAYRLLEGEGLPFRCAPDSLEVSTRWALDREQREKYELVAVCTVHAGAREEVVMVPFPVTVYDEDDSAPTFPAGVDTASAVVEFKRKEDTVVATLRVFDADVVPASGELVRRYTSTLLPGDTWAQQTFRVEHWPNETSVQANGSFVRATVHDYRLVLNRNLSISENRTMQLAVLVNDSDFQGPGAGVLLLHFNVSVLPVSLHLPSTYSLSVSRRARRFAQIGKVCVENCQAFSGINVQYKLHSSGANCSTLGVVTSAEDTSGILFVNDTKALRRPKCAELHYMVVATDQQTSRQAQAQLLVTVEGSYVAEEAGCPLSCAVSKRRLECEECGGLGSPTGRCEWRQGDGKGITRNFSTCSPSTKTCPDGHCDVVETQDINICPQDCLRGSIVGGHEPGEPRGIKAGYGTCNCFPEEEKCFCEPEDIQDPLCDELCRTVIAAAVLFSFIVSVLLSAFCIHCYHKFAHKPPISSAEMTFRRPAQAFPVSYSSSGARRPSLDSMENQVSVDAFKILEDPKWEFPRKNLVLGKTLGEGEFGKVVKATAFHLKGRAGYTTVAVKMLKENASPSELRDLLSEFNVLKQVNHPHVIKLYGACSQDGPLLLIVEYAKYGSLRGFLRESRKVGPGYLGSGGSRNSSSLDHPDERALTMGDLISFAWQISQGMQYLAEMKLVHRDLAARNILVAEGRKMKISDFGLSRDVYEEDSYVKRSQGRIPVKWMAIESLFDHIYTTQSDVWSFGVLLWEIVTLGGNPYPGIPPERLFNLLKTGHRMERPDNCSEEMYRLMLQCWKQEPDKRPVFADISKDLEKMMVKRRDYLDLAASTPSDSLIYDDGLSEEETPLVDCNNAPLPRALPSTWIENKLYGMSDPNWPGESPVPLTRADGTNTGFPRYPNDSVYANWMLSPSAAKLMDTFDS", "test": "Kinase inhibition assay", "format": "biochemical", "settings": "1 μM"}, "[15]": {"system": "TU-BcX-4IC explants", "test": "Western blot of treated PDX tumor explants", "format": "cell-based, human", "settings": "24 hours"}, "[16]": {"system": "TU-BcX-4IC tumors", "test": "qRT-PCR of ex vivo treated PDX tumor pieces", "format": "cell-based, human", "settings": "TU-BcX-4IC tumor pieces, 1 μM, 72 hours"}, "[17]": {"system": "TU-BcX-4IC PDX model", "test": "In vivo treatment of TU-BcX-4IC implants, tumor growth and metastasis", "parameters": "species or system SCID/Beige mice", "settings": "25 mg/kg bid intraperitoneally, 15 days, vs DMSO vehicle", "summary_of_the_method": "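Female SCID/Beige mice (5/group) received bilateral mammary fat pad implants of TU-BcX-4IC tumour pieces (3 × 3 mm). Twice-daily intraperitoneal dosing with test compound or DMSO vehicle began 24 h after implantation. At sacrifice, lungs and livers were formalin-fixed, paraffin-embedded, sectioned and H&E-stained. Lesion area and number per section were quantified.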"}, "[18]": {"system": "MDA-MB-231 M2 spheres", "test": "Mammosphere formation and area quantification", "format": "cell-based, human", "settings": "MDA-MB-231, 7 days treatment", "summary_of_the_method": "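MDA-MB-231 cells were seeded at 1,000/well in low-attachment wells in serum-free F12/DMEM plus B-27 and allowed 24 h to form spheres. Spheres were then treated with test compound or DMSO for one week, re-dosed every three days. Imaging was at 40X or 100X. Sphere length and width were measured, area was calculated, and values were compared with DMSO controls.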"}, "[19]": {"system": "TU-BcX-4IC cells", "test": "Phalloidin immunofluorescence with morphometric quantification", "format": "cell-based, human", "settings": "1 μM, 72 hours"}, "[20]": {"system": "TU-BcX-4IC M2 spheres", "test": "Mammosphere formation and area quantification", "format": "cell-based, human", "settings": "7 days treatment", "summary_of_the_method": "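Cells were plated at 1,000/well in low-attachment plates in serum-free F12/DMEM with B-27 and left 24 h to form spheres. Spheres were then exposed to test compound or DMSO for one week, re-dosed every three days. Spheres were imaged at 40X or 100X, and length and width were measured to calculate area, which was compared with DMSO controls.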"}},
  "note": "pIC50: −log10 of the molar value.",
  "data": [
    {"smiles": "C[C@@H](Oc1cc(-n2cnc3ccc(NC(=O)NC(C)(C)C)cc32)sc1C(N)=O)c1ccccc1Cl", "note": "[GSK346294A]", "values": [
      {"measurement": "MMP9 mRNA expression", "setting": "[1]", "result": "Neither GSK346294A nor GSK448459A affected MMP9 expression"},
      {"measurement": "ZEB1 mRNA expression", "setting": "[1]", "result": "suppressed ZEB1 expression in TU-BcX-4IC cells albeit not significantly"},
      {"measurement": "cFOS mRNA expression", "setting": "[1]", "result": "suppressive effects in all three TNBC cell lines, although not significantly"},
      {"measurement": "Transwell cell migration", "setting": "[2]", "result": "most suppressive effects on cell migration"},
      {"measurement": "cFOS mRNA expression", "setting": "[3]", "result": "Neither GSK346294A nor GSK448459A suppressed cFOS mRNA expression"},
      {"measurement": "CDH1 mRNA expression", "setting": "[3]; compared to DMSO controls", "result": "increased CDH1 expression"},
      {"measurement": "Activity against PDGFRB", "setting": "[4]", "result": "moderate activity"},
      {"measurement": "pIC50", "setting": "[5]; Homo sapiens, MDA-MB-231, 72 h, read-out: IC-50, number of cells remaining", "result": 4.30},
      {"measurement": "Number of cells remaining compared to DMSO controls", "setting": "[5]; MDA-MB-231, 1 μM, 72 hours", "result": "decreased the number of cells remaining"},
      {"measurement": "Activity against LOK", "setting": "[6]", "result": "moderate activity"},
      {"measurement": "Binding activity to LOK", "setting": "[6]", "result": 36, "unit": "%"},
      {"measurement": "Binding activity to NEK2", "setting": "[7]", "result": 5, "unit": "%"},
      {"measurement": "CD24 mRNA expression", "setting": "[8]", "result": "increased CD24 expression"},
      {"measurement": "CDH1 mRNA expression", "setting": "[8]", "result": "increased epithelial markers CDH1 mRNA expression"},
      {"measurement": "MMP9 mRNA expression", "setting": "[9]", "result": "downregulated MMP9 expression, but not significantly"},
      {"measurement": "cFOS mRNA expression", "setting": "[9]", "result": "suppressive effects in all three TNBC cell lines, although not significantly"},
      {"measurement": "CDH1 mRNA expression", "setting": "[10]", "result": "increased epithelial markers CDH1 mRNA expression"},
      {"measurement": "Activity against BRSK2", "setting": "[11]", "result": "moderate activity"},
      {"measurement": "Ki-67 positive cells (cell proliferation)", "setting": "[12]", "result": "increased the total number of cells expressing the Ki-67 marker"},
      {"measurement": "Number of cells remaining compared to DMSO controls", "setting": "[13]; BT-549, 1 μM, 72 hours", "result": "decreased the number of cells remaining"},
      {"measurement": "pIC50", "setting": "[13]; Homo sapiens, BT-549, 72 h, read-out: IC-50, number of cells remaining", "result": 6.00},
      {"measurement": "Activity against RET", "setting": "[14]", "result": "moderate activity"},
      {"measurement": "CDH1 protein expression", "setting": "[15]", "result": "increased CDH1 protein"},
      {"measurement": "MMP9 protein expression", "setting": "[15]", "result": "suppressed the mesenchymal-associated proteins MMP9 and ZEB1"},
      {"measurement": "ZEB1 protein expression", "setting": "[15]", "result": "suppressed the mesenchymal-associated proteins MMP9 and ZEB1"},
      {"measurement": "MMP9 mRNA levels", "setting": "[16]", "result": "did not reduce MMP9 levels"},
      {"measurement": "Reversal of mesenchymal phenotype on a transcript level", "setting": "[16]", "result": "did not reverse the mesenchymal phenotype"},
      {"measurement": "Area of liver metastases per section", "setting": "[17]", "result": "minimally suppressed the area of liver metastases"},
      {"measurement": "Area of lung metastases per section", "setting": "[17]", "result": "did not affect the area of lung metastases"},
      {"measurement": "Growth of the primary tumor", "setting": "[17]", "result": "did not affect growth of the tumor"},
      {"measurement": "Metastasis to lungs and livers, overall", "setting": "[17]", "result": "did not effectively suppress metastasis"},
      {"measurement": "Number of liver metastases per section", "setting": "[17]", "result": "minimally suppressed"},
      {"measurement": "Number of metastases per lung section", "setting": "[17]", "result": "minimally reduce the overall number of metastases per lung section"},
      {"measurement": "Sphere area", "setting": "[18]", "result": "significantly increased sphere area"},
      {"measurement": "Nuclear area fraction", "setting": "[19]", "result": "most significantly reduced nuclear area fraction"},
      {"measurement": "Total cell area", "setting": "[19]", "result": "largest overall areas"},
      {"measurement": "Mammosphere formation (sphere area)", "setting": "[20]", "result": "significantly suppressed mammosphere formation"}
    ]}
  ]
}
